Measurements published in the M2OR odorant receptor database.

Experiments:
Conditions in all cases: stereoisomer not certain
[1] = biological target: OR8U9 (Homo sapiens) (UniProt P0C7N5)
Method in brief: (§1)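 Whether a receptor–molecule pair is responsive (active) rests on the original authors' judgment that its measured signal was statistically different from baseline. Pairs without that judgment are non-responsive (inactive). Sources used varied assay methods, commonly transient luciferase assays in mammalian cell lines.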

[2] = system: OR8U9 T2A Q3H Q293R
Method in brief: as §1

[3] = system: OR8U9
OR8U9, sequence (as listed by the source): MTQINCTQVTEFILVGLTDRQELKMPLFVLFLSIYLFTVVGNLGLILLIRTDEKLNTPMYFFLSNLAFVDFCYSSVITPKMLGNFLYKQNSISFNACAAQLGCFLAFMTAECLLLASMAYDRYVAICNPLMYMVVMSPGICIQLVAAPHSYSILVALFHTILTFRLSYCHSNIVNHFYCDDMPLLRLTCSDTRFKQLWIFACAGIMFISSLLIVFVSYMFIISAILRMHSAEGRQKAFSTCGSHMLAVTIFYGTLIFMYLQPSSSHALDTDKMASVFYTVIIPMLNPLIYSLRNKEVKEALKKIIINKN
Method in brief: as §1

[4] = biological target: OR9A2 (Homo sapiens) (UniProt Q8NGT5)
OR9A2 (Homo sapiens), sequence (Q8NGT5 whole entry): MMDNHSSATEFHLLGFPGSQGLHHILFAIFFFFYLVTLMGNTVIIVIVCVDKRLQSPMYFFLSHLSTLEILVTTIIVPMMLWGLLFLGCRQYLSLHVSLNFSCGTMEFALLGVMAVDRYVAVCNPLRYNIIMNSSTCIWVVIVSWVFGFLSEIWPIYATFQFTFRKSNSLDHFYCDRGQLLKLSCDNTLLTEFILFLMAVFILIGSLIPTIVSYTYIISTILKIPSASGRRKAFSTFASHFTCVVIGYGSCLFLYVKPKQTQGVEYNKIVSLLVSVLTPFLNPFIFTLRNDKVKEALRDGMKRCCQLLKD
Method in brief: as §1

[5] = system: OR9A2 C304Y
OR9A2 C304Y, sequence (as listed by the source, stated change not applied): as the sequence (Q8NGT5 whole entry) above, with C304Y counted along it
Method in brief: as §1

[6] = biological target: OR9A4 (Homo sapiens) (UniProt Q8NGU2)
OR9A4 (Homo sapiens), sequence (Q8NGU2 whole entry): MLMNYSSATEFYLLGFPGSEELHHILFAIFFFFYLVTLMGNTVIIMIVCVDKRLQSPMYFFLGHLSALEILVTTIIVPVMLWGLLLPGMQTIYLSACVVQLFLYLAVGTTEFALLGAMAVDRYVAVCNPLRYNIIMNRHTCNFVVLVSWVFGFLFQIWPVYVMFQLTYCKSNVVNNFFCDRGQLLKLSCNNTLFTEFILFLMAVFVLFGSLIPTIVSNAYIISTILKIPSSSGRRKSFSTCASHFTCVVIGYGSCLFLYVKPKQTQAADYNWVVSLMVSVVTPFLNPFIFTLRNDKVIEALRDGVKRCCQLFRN
Method in brief: as §1

[7] = biological target: OR9G1 (Homo sapiens) (UniProt Q8NH87)
OR9G1 (Homo sapiens), sequence (Q8NH87 whole entry): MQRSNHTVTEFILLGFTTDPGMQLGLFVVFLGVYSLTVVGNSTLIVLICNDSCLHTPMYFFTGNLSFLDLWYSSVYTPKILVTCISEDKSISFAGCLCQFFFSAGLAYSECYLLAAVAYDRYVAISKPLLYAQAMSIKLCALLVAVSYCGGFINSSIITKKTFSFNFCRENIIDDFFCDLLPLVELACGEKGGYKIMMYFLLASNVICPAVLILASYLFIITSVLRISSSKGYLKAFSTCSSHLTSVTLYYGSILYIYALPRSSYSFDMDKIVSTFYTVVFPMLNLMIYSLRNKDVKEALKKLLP
Method in brief: as §1

[8] = biological target: OR9G4 (Homo sapiens) (UniProt Q8NGQ1)
OR9G4 (Homo sapiens), sequence (Q8NGQ1 whole entry): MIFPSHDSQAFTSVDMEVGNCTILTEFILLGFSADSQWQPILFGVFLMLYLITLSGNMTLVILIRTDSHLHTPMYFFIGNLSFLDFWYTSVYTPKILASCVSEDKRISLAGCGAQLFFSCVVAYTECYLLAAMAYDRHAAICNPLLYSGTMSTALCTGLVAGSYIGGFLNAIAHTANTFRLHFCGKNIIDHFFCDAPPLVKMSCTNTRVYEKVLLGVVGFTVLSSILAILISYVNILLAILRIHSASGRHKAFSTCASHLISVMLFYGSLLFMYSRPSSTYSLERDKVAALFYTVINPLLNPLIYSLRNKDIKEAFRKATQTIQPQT
Method in brief: as §1

[9] = system: OR9G4 H6Y N206D V222A
Method in brief: as §1

[10] = system: OR9G4 N206D V222A
Method in brief: as §1

Measured: odorant receptor agonist call;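 further: active if original authors judged signal statistically different from baseline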

OR8U9 (Homo sapiens), sequence (P0C7N5 whole entry): as the sequence (as listed by the source) above, with R293Q counted along it

C=CCOC(=O)Cc1ccccc1
inactive: all assays above

Cc1c([N+](=O)[O-])c(C)c([N+](=O)[O-])c(C(C)(C)C)c1[N+](=O)[O-]
inactive: [1] | [4] | [6] | [7] | [8]
